# Source: ChEMBL document CHEMBL1811864 (Bioorg Med Chem, 2011)
# pEC50, pIC50: −log10 of the molar value.
# Assays:
# [1] = biological target: T1, Transcriptional activator protein LasR (Pseudomonas aeruginosa (strain ATCC 15692 / PAO1 / 1C / PRS 101 / LMG12228)) (UniProt P25084); assay: Agonist activity at Pseudomonas aeruginosa PAO1 MW1 (pUM15) LasR at 10 uM after 8 hrs by YFP fluorescence reporter gene assay relative to OdDHL
# T1 sequence (whole entry): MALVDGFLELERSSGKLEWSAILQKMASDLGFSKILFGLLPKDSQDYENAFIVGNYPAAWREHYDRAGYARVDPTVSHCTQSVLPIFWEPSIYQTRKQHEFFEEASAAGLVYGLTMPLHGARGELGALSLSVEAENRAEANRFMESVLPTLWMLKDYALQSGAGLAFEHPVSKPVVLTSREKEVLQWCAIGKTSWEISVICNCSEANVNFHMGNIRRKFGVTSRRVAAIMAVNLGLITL
# [2] = system: Escherichia coli; assay: Growth inhibition of Escherichia coli DH5alpha (pJN105L + pSC11) at 10 uM after 4 to 16 hrs; format: organism-based, DH5[alpha]; conditions: in vivo
# Summary of the method: (§1)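 Bacterial growth was monitored over the reporter gene assay time course (4–16 h) with compounds at 10 µM.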
# [3] = biological target: T2, Transcriptional activator protein LuxR (Aliivibrio fischeri) (UniProt P12746); assay: Agonist activity at Vibrio fischeri ESI 114 (delta-LuxI) LuxR at 10 uM after 8 hrs by […] relative to […]; format: functional
# T2 sequence (whole entry): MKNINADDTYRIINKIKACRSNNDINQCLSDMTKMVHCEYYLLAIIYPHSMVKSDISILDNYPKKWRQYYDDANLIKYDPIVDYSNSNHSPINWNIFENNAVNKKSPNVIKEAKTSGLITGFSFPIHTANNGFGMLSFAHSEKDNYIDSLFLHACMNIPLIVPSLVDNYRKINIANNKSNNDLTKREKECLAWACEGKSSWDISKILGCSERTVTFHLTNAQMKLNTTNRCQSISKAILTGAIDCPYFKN
# Summary of the method: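 V. fischeri ESI 114 lacking LuxI synthase but keeping its native lux operon; LuxR activity read as luminescence. Compounds were screened at 10 µM alone, without native AHL. Signal was normalized to the native-ligand positive control.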
# [4] = system: Agrobacterium tumefaciens; assay: Growth inhibition of Agrobacterium tumefaciens WCF (pCF372) at 10 uM after 4 to 16 hrs; format: organism-based; conditions: in vivo
# Summary of the method: as §1
# [5] = biological target: T3, Transcriptional activator protein TraR (Agrobacterium tumefaciens, UniProt P33905); assay: Agonist activity at Agrobacterium tumefaciens WCF (pCF372) TraR after 8 hrs by beta-galactosidase reporter gene assay relative to OOHL
# T3 sequence (P33905 whole entry): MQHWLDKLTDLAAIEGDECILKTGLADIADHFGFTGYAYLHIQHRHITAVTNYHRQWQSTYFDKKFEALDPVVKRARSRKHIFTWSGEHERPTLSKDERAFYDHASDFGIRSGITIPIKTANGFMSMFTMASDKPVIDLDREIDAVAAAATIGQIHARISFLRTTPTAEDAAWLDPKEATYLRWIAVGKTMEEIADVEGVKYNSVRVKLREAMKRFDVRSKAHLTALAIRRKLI
# [6] = biological target: T4, Transcriptional activator protein LuxR (Aliivibrio fischeri, UniProt P12746); assay: Antagonist activity at Vibrio fischeri ESI 114 (delta-LuxI) LuxR assessed as inhibition of OHHL-induced quorum sensing activation after 8 hrs by […]
# T4 sequence (P12746 whole entry): T2 sequence (whole entry)
# [7] = biological target: T5, Transcriptional activator protein TraR (Agrobacterium tumefaciens) (UniProt P33905); assay: Agonist activity at Agrobacterium tumefaciens WCF (pCF372) TraR at 10 uM after 8 hrs by beta-galactosidase reporter gene assay relative to […]; format: functional
# T5 sequence (whole entry): T3 sequence (P33905 whole entry)
# [8] = system: Pseudomonas aeruginosa; assay: Growth inhibition of Pseudomonas aeruginosa PAO1 MW1 (pUM15) at 10 uM after 4 to 16 hrs; format: organism-based; conditions: in vivo
# Summary of the method: as §1
# [9] = system: Aliivibrio fischeri; assay: Growth inhibition of Vibrio fischeri ESI 114 (delta-LuxI) at 10 uM after 4 to 16 hrs; format: organism-based; conditions: in vivo
# Summary of the method: as §1
# [10] = biological target: T2, Transcriptional activator protein LuxR (Aliivibrio fischeri); assay: Antagonist activity at Vibrio fischeri ESI 114 (delta-LuxI) LuxR assessed as inhibition of […]-induced quorum sensing activation at 10 uM after 8 hrs by […] relative to untreated control; format: functional
# [11] = biological target: T1, Transcriptional activator protein LasR (Pseudomonas aeruginosa (strain ATCC 15692 / PAO1 / 1C / PRS 101 / LMG12228)); assay: Antagonist activity at Pseudomonas aeruginosa PAO1 MW1 (pUM15) LasR assessed as inhibition of OdDHL-induced quorum sensing activation at 10 uM after 8 hrs by […] relative to untreated control; format: functional
# Summary of the method: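 P. aeruginosa PAO1 MW1 (pUM15) lacks functional LasI and carries a LasR-responsive promoter driving YFP, so fluorescence is the read-out. Compounds were tested at 10 µM. […] Background from wells with no compound or AHL was subtracted. Assays were done in triplicate.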
# [12] = Hydrolytic stability of the compound in Luria-Bertani medium containing Pseudomonas aeruginosa PA01 MW1 (pUM15) assessed as half life by measuring YFP fluorescence; format: physicochemical
# [13] = system: Escherichia coli DH5[alpha]; assay: Agonist activity at Escherichia coli DH5alpha (pJN105L + pSC11) LasR at 10 uM after 8 hrs by beta-galactosidase reporter gene assay relative to OdDHL; format: functional
# [14] = Agonist activity at Escherichia coli DH5alpha (pJN105L + pSC11) LasR after 8 hrs by beta-galactosidase reporter gene assay relative to OdDHL; format: functional, Escherichia coli DH5[alpha]
# [15] = biological target: T5, Transcriptional activator protein TraR (Agrobacterium tumefaciens); assay: Antagonist activity at Agrobacterium tumefaciens WCF (pCF372) TraR assessed as inhibition of […]-induced quorum sensing activation at 10 uM after 8 hrs by beta-galactosidase reporter gene assay relative to untreated control; format: functional
# [16] = biological target: T4, Transcriptional activator protein LuxR; assay: Agonist activity at Vibrio fischeri ESI 114 (delta-LuxI) LuxR after 8 hrs by […] relative to […]; format: functional
# [17] = system: Escherichia coli DH5[alpha]; assay: Antagonist activity at Escherichia coli DH5alpha (pJN105L + pSC11) LasR assessed as inhibition of OdDHL-induced quorum sensing activation at 10 uM after 8 hrs by beta-galactosidase reporter gene assay relative to untreated control; format: functional
# [18] = Antagonist activity at Escherichia coli DH5alpha (pJN105L + pSC11) LasR assessed as inhibition of OdDHL-induced quorum sensing activation after 8 hrs by beta-galactosidase reporter gene assay; format: functional, Escherichia coli DH5[alpha]
# [19] = biological target: T3, Transcriptional activator protein TraR; assay: Antagonist activity at Agrobacterium tumefaciens WCF (pCF372) TraR assessed as inhibition of OOHL-induced quorum sensing activation after 8 hrs by beta-galactosidase reporter gene assay
# [20] = biological target: T6, Transcriptional activator protein LasR (Pseudomonas aeruginosa (strain ATCC 15692 / PAO1 / 1C / PRS 101 / LMG12228), UniProt P25084); assay: Agonist activity at Pseudomonas aeruginosa PAO1 MW1 (pUM15) LasR after 8 hrs by YFP fluorescence reporter gene assay relative to OdDHL
# T6 sequence (P25084 whole entry): T1 sequence (whole entry)
# [21] = biological target: T6, Transcriptional activator protein LasR; assay: Agonist activity at Pseudomonas aeruginosa PAO1 MW1 (pUM15) LasR assessed as quorum sensing activation after 8 hrs by […]
SMILES,Activity [1] [%],Activity [2],Activity [3] [%],Activity [4],pIC50 [6],Activity [7] [%],Activity [8],Activity [9],inhibition [10] [%],inhibition [11] [%],half-life [12] [h],Activity [13] [%],pEC50 [14],inhibition [15] [%],pIC50 [19],also measured
CCCCCC(=O)CC(=O)N[C@H]1CCSC1=O,3,Non-toxic,0,Non-toxic,6.46,50,Non-toxic,Non-toxic,99,-8,,,,,,pEC50 [5]: 4.70
CCCCCCCCCC(=O)CC(=O)N[C@H]1CCSC1=O,88,Non-toxic,0,Non-toxic,6.35,1,Non-toxic,Non-toxic,99,,82.3,94,7.04,92,,
O=C(Cc1cccc([N+](=O)[O-])c1)N[C@H]1CCSC1=O,5,Non-toxic,21,Non-toxic,,1,Non-toxic,Non-toxic,19,-7,,82,5.39,33,,pEC50 [16]: 4.96
CCCCCCC(=O)N[C@H]1CCSC1=O,0,Non-toxic,0,Non-toxic,6.51,0,Non-toxic,Non-toxic,78,-8,,8,,78,5.00,inhibition [17]: 78%; pIC50 [18]: 6.10
CCCC(=O)CC(=O)N[C@H]1CCSC1=O,76,Non-toxic,0,Non-toxic,,1,Non-toxic,Non-toxic,62,,,96,6.89,93,5.49,pEC50 [20]: 4.89; pEC50 [21]: 4.89
CCCCCCCCCC(=O)CC(=O)N[C@H]1CCOC1=O,,,,,,,,,,,48.2,,,,,
